Test results published in ChEMBL document CHEMBL4513216, “Probing the Open Global Health Chemical Diversity Library for Multistage-Active Starting Points for Next-Generation Antimalarials” (ACS Infect Dis, 2020).

Test: Toxicity liver stage against HepG2, at 10uM
Assay type: cell-based
Design: test concentration 10 uM, cell line HepG2-A16-CD81EGFP
Settings: human, HepG2-A16-CD81EGFP cells; read-out: INHIBITION
Summary of the method: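 Uninfected HepG2-A16-CD81EGFP cells, 3 × 10^3 per well, 1536-well, plated on prespotted compound at 10 μM final, parasite-free screening media added to match infected plates; puromycin 10 μM positive, DMSO 0.5% negative; run in parallel with 48 h PbLuc assay at 37 °C, 5% CO2; viability by CellTiter-Glo luminescence, normalized to controls.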

Structure (SMILES)	cytotoxicity at 10 µM [%]
Cc1sc(NS(=O)(=O)c2ccccc2)nc1C(=O)NC1CC1	5.73
CCN(CC)C(=O)CSc1nc2c(cnn2CCO)c(=O)[nH]1	1.29
O=S(=O)(NCC(O)c1ccoc1)c1ccc(Br)s1 (stereo unspecified)	5.76
CC(=O)NCC(=O)NCC1Cn2nnc(-c3cccc(F)c3)c2CO1 (stereo unspecified)	-6.77
CC(=O)N1CC2(CCN(C(=O)c3ccoc3)C2)C1	6.47
CCOc1cc(=O)n2c(c1C(=O)OCc1ccc(OC)cc1)CCCC2	5.95
COc1ccc(NC(=O)CCSc2ccc3nncn3n2)c(OC)c1	-15.3
Cc1ccc(C2CCCCCN2Cc2cn(C)nc2C)s1 (stereo unspecified)	-6.47
Cn1ccc(C(=O)N2CCC(Cc3ccc4ncccc4c3)CC2)n1	13.7
COCCNc1ccc(CC2CCCN(c3ncccn3)C2)nn1 (stereo unspecified)	3.81
Cc1ncc(C(=O)N2CC(C(=O)N3CCCCCC3)C2)c(C)n1	6.39
COc1ccc2c(c1)c(-c1nc(C)ncc1CN)cn2C	21.7
Cc1nc(C2CCN(S(C)(=O)=O)CC2)nc2c1CCC(=O)N2CC(C)C	3.44
Cc1c(CN2C[C@@H](O)[C@H](Oc3cccc(F)c3)C2)cnn1C	-8.21
Cc1nn(C)cc1S(=O)(=O)NC1(CN2CCOCC2)CCCCC1	-8.27
Cc1ccc2c(c1)C(=O)NCC1(CCN(C(=O)c3ccccn3)CC1)O2	-25
Cc1ccccc1CN1CCOC(c2nccc(CN(C)C)n2)C1 (stereo unspecified)	-9.19
Cc1ccccc1-c1cncc(C2CCN(Cc3cnn(C)c3)CC2)n1	-30.6
O=C(c1ccncc1)N1CC[C@@H](O)[C@@H](O)[C@H](N2CCC(F)(F)CC2)C1	-10
CNc1cc(CNC(=O)c2cccnc2)nc(-c2ccncc2)n1	-9.88
Cc1csc(C(=O)N2CCCC(c3[nH]ncc3S(C)(=O)=O)C2)c1 (stereo unspecified)	-3.17
Cc1cc(C)n(Cc2ccc(C(=O)N3CCOCC3(C)C)cc2)n1	-9.23
Cn1ccnc1Sc1ncc(C(=O)N2CCCCC2)cc1Cl	-61

Structure (SMILES)	cytotoxicity at 10 µM [%]
CCOc1ccc(N(C)Cc2nnc(C)o2)cc1	9.46
O=C(CCNc1ccccc1)NC1CCN(C(=O)C2CCCCC2)CC1	6.72
CC(=O)NC1CCN(C(=O)Nc2cccc(C(F)(F)F)c2)CC1	-6.74
CCn1cnnc1CCNS(=O)(=O)N1CCCC1c1ccco1 (stereo unspecified)	-136
O=C(OCCF)c1cccc(C(=O)N2CCCC2)n1	0.684
CC(C)CC(NCc1cccs1)c1ccccn1 (stereo unspecified)	3.46
COC1CCN(CCNC(=O)NC(C)c2cccc(Cl)c2)CC1 (stereo unspecified)	-2.46
CCN(CC)C(=O)CCCNC(=O)c1csc(NC2CC2)n1	8.67
CCc1nc(C(=O)N(C)CC(=O)N(C)C)nn1-c1ccccc1Cl	-23.5
COc1cccc(S(=O)(=O)CCN2CCN(CC(F)F)CC2)c1	-3.96
CCS(=O)(=O)NCCNCc1ccc(Cl)c2cccnc12	-0.969
COc1ccc(CNC(=O)NCc2ccc(C(N)=O)cc2)cn1	-2.94
Cc1ncc(CN(C)C(=O)Nc2cccc(C(=O)N3CCOCC3)c2)s1	11.6
CN(C)C1(CNc2ncc(Br)cn2)CCOCC1	-8.66
Cc1nn(C)c(C)c1OCC(=O)N1CCCCC1	2.23
CCC(CC)(CC)NC(=O)Nc1nnc(-c2ccccn2)s1	-2.27
CCOC1CCCN(C(=O)c2[nH]nc(C)c2Br)C1 (stereo unspecified)	0.966
NC(=O)Cn1ccc(NC(=O)C2(c3cccc(F)c3)CCC2)n1	-5.75
COC(C)c1cccc(NC(=O)N(CCC#N)Cc2ccccn2)c1 (stereo unspecified)	13.1
CC(NC(=O)N1CCC(CC(N)=O)CC1)c1csc2ccccc12 (stereo unspecified)	1.73
NC(=O)c1ccc(OCC(=O)N2CCCC2c2ccc[nH]2)cc1 (stereo unspecified)	-5.82
Cc1ccc(OCCCNC(=O)Cc2nc3ncccn3n2)cc1	-1.08
Cc1cc(Br)c(O)c(C(=O)N2CCC(CN3CCCCCC3)CC2)c1	8.29

Structure (SMILES)	cytotoxicity at 10 µM [%]
CC(C)c1noc(CS(=O)(=O)CC(=O)NCc2cccs2)n1	2.71
CC(Sc1nnc(C2CC2)n1CC(N)=O)c1ccc(F)c(Cl)c1 (stereo unspecified)	4.26
CC(=O)NCC(=O)N1CCN(CC2CC2)c2ncccc2C1	0.359
Cc1cnc(C)c(N2CCCC(C/C=C/c3ccccc3)(C(=O)O)C2)n1 (stereo unspecified)	9.42
O=C(CCC1CCCN(S(=O)(=O)C2CC2)C1)Nc1ccc(Cl)cc1 (stereo unspecified)	3.69
CC(C)=CCN1CC2(CCN(C(=O)CCn3ccnc3C)CC2)CC1=O	-6.3
Cc1nc(CN(C)C(=O)Nc2cccc(C)c2C)no1	-0.739
COc1cc(C)cc(C(C(=O)O)N(C)CCN2CCCC2)c1OC (stereo unspecified)	0.712
CC(C)Cc1ncc2c(n1)CN(c1cc(N3CCCC3)nc(N)n1)C2	0.489
COCCN(C/C=C/c1ccccc1)Cc1ccccn1	6.82
Cc1ccc(C(C)NCc2cn(CCC(N)=O)c3ccccc23)cc1C (stereo unspecified)	-1.69
CN(C)CCN(C)C1CCCN(C(=O)c2ccc(Cn3ccnc3)o2)C1 (stereo unspecified)	6.69
O=C(COc1ccccc1O)N1CCOC(C(F)(F)F)C1 (stereo unspecified)	-2.3
CCN(C)S(=O)(=O)NCC1CCN(Cc2ccccc2F)C1 (stereo unspecified)	-2.48
CC(C)N1C[C@H](NC(=O)c2coc(COc3cccc(F)c3)n2)[C@@H](O)C1	-145
CCOc1ccnc(NCc2nc(C)cc(=O)[nH]2)n1	-8.42
CCCc1nc(N2CCCN3CCC[C@H]3C2)c2cnn(C)c2n1	-129
Cn1ncc2c(N3CCN(CCC(N)=O)CC3)nc(C3CCCC3)nc21	-2.45
Cn1c(C2CCCN2C(=O)c2cn(CCN)nn2)nc2ccccc21 (stereo unspecified)	3.76
Cc1ccc(C(=O)O)cc1CNC(=O)CN1CC[C@](C)(O)C(C)(C)C1	-4.18
CCn1c(C2CCN(Cc3cc(C)n(NC(C)=O)c3C)CC2)n[nH]c1=O	4.74
CC(=O)Nc1ccc(Oc2cccc(CN3CCCC3)c2)cc1	-14
Cc1nc(O)cc(C2CCCN(C(=O)CN(C)c3ccccc3)C2)n1 (stereo unspecified)	12.8

Structure (SMILES)	cytotoxicity at 10 µM [%]
Cc1ccccc1C1CCN(CCn2cc(-c3nccn3C)nn2)C1 (stereo unspecified)	4.96
CCN(Cc1cnn(C)c1)C(=O)c1ccc(C)c(N2CCNC2=O)c1	-7.08
COc1ccc(OC)c(C2CCN(C3CCN(C(C)=O)CC3)C2)c1 (stereo unspecified)	-3.2
Cc1ccc(N2CCC(CCN3CCCC3=O)CC2)nn1	6.35
Cc1[nH]nc(CCC(=O)N2CCc3ncnc(NCCO)c3CC2)c1C	-0.781
C[C@@H]1CN(C(=O)CCN2CCCC2)CC[C@@]1(O)C1CCC1	-7.97
NCCCn1nc(C(F)(F)F)c2c1CCC2	-8.3
COc1ccc(CNC(C)Cn2cccn2)cc1OC (stereo unspecified)	-0.966
CCc1csc(C2CCCN(C(=O)c3cc(C4CC4)[nH]n3)C2)n1 (stereo unspecified)	-1.22
CCc1nnc(CN(C)C2CCCN(Cc3noc(C4CC4)n3)C2)o1 (stereo unspecified)	2.27
O=C(c1csc(-c2cnccn2)n1)N1CCCC1Cn1cccn1 (stereo unspecified)	-7.35
CCOc1ccc(C(=O)N(Cc2cnn(C)c2)C(C)C)cc1OCC	-8.4
CC(C(=O)N1CCOCC1)N1CCN(Cc2nccn2C)CC1 (stereo unspecified)	-1.71
O=C(c1cc(C2CC2)on1)N1CCCC(n2cccn2)C1 (stereo unspecified)	-4.04
CC(Nc1cccc(CN2CCOC2=O)c1)C(=O)Nc1cccc(F)c1 (stereo unspecified)	-9.16
O=C(c1cccc2ncccc12)N1CCCC(n2ccnc2)C1 (stereo unspecified)	-11.6
COc1ccc(CNCc2c(C(C)C)nn(C)c2OC)cn1	-10.9
Cc1noc(C)c1CC(=O)N1CCN(Cc2cscn2)CC1	-8.72
CCOc1cccc2c1OCC(C(=O)NS(=O)(=O)c1cccs1)=C2	-2.97
COCCN(CCOC)Cc1nc2c(cnn2C)c(=O)[nH]1	-9.73
Cc1noc2ncc(C(=O)N3CCCC(n4cccn4)C3)cc12 (stereo unspecified)	-1.39
CCC1CN(C(=O)Nc2cnc3c(cnn3C(C)C)c2)CCO1 (stereo unspecified)	-9.46
CC(NC(=O)Cc1cccs1)c1nnc2n1CCCCC2 (stereo unspecified)	-15.5

Structure (SMILES)	cytotoxicity at 10 µM [%]
CC(C)c1ncc2c(n1)CN(Cc1nc(-c3ccoc3)no1)CC2	-3
Cc1cnn(CC2CN(CC(=O)Nc3nnc(C)s3)CCO2)c1 (stereo unspecified)	-0.472
COc1c(CNC(c2ccc(F)cc2)c2nccn2C)c(C)nn1C (stereo unspecified)	-12.7
CNS(=O)(=O)Cc1ccc(CNC(=O)Nc2cn[nH]c2)cc1	-0.935
CC(Cn1cccn1)NC(=O)N(C)Cc1ccc(Cl)s1 (stereo unspecified)	-11.9
C1CC(NCc2nc(C3CC3)no2)CN(Cc2noc(C3CC3)n2)C1 (stereo unspecified)	-8.65
Cc1cc(C)n(CC2CCCN2CC(=O)N(C)Cc2cnn(C)c2)n1 (stereo unspecified)	-5.85
c1cnnc(N2CCCC(NCc3cn4ccccc4n3)C2)c1 (stereo unspecified)	-5.87
O=C(c1ccn(-c2cccc(F)c2)n1)N1CCCC(n2cccn2)C1 (stereo unspecified)	-5.25
Cc1nn(C)c(N2CCOCC2)c1CNCc1ccc(Cl)s1	4.09
CC1CN(C(=O)CN(Cc2ccccc2Br)C2CC2)CCO1 (stereo unspecified)	2.38
CCn1nc(C)c(-c2cncn2CCN(C)C2CCCC2)c1C	4.83
CCN1CCc2cc(-c3cncn3CCNC3CCS(=O)(=O)C3)ccc21 (stereo unspecified)	-1.59
O=C(NCc1cccs1)[C@@H]1CC[C@@H]2[C@@H](CCN2C2CCOCC2)O1	0.37
Cn1cc(N2CC3(CCN(Cc4ccoc4)CC3)OCC2=O)cn1	-1.66
CCc1nc2ccccc2c(=O)n1CC1(O)CCNCC1	-15.3
CC(C)c1cc(C(=O)N2CCc3nc(C4CCCN4)ncc3C2)cs1 (stereo unspecified)	-16.5
c1cnn(Cc2nnc3n2CCCN(CC2CCOCC2)C3)c1	2.6
CCOc1ccc(C(=O)N2C[C@@H]3CC[C@H]2CN(C)C3)cc1OCC	-15.7
